Calls of active or inactive are those of the source. The rule behind the calls is not given here.
Assays:
MDA-MB-231 [1] = test: Induction of apoptosis in human MDA-MB-231 cells assessed as late apoptotic cells at 0.1 uM after 24 hrs by annexin V-FITC/propidium iodide staining-based flow cytometric analysis (reference value: 2.67%); assay type: functional
Focal adhesion kinase 1 = Focal adhesion kinase 1 (Homo sapiens, UniProt Q05397); test: Inhibition of human FAK
Summary of the method: (§1)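 Recombinant human protein kinases screened through the Eurofins KinaseProfiler service. IC50 values are means of two independent experiments.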

MDA-MB-231 [2] = test: Induction of apoptosis in human MDA-MB-231 cells assessed as late apoptotic cells at 0.03 uM after 24 hrs by annexin V-FITC/propidium iodide staining-based flow cytometric analysis (reference value: 2.67%); assay type: functional
MDA-MB-231 [3] = test: Induction of apoptosis in human MDA-MB-231 cells after 24 to 48 hrs by annexin V-FITC/propidium iodide staining-based flow cytometric analysis; assay type: functional, cell-based
Mus musculus [4] = test: In vivo inhibition of Src phosphorylation in tumor of SCID mouse xenografted with human MDA-MB-231 cells at 30 mg/kg/day, po administered for 18 days measured post last dose by immunohistochemical analysis relative to vehicle-treated control; assay type: functional, organism-based
Summary of the method: (§2)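 SCID mice carrying subcutaneous MDA-MB-231 xenografts received oral dosing once daily for 18 days (vehicle 25% PEG400 plus 5% DMSO in sterile water); at the end, tumors formalin-fixed and paraffin-embedded, 4–8 μm sections immunostained (Ki67, phospho-proteins) or TUNEL/AP-Red labelled, and compared with control.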

Bcr/Abl fusion protein = Bcr/Abl fusion protein (Homo sapiens, UniProt P00519); test: Inhibition of human BCR/ABL; assay type: protein assay
Summary of the method: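 Recombinant human BCR-ABL kinase, tested as part of a selected kinase panel through a commercial kinase-profiling service. IC50 is the mean of two independent experiments.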

Mus musculus [5] = test: Toxicity in SCID mouse xenografted with human MDA-MB-231 cells at 7.5 to 15 mg/kg/day, po qd administered for 18 days measured everyday during compound dosing; assay type: organism-based; set-up: route oral; settings: in vivo, 432 h
Summary of the method: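 SCID mice (5–6 weeks) implanted subcutaneously with 100 μL of MDA-MB-231 suspension at 5 ×10^7 per mL. At 150–200 mm3 tumours, mice were randomised (6 per group) and dosed orally once daily for 18 days in water with 25% PEG400 plus 5% DMSO. Side effects were monitored daily.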

MDA-MB-231 [6] = test: Effect on AKT phosphorylation in human MDA-MB-231 cells at 0.001 to 1 uM after 20 hrs by Western blot analysis; assay type: cell-based
Summary of the method: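 MDA-MB-231 cells exposed to a concentration series for 20 h at 37 °C, lysed in RIPA with protease inhibitor cocktail, cleared by centrifugation, protein quantified by Bradford, resolved by SDS-PAGE, transferred to PVDF and immunoblotted.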

MDA-MB-231 [7] = test: Induction of apoptosis in human MDA-MB-231 cells assessed as viable cells at 0.3 uM after 24 hrs by annexin V-FITC/propidium iodide staining-based flow cytometric analysis (reference value: 95.5%); assay type: functional; settings: MDA-MB-231, 24 h, read-out: Activity
[8] = biological target: Cyclin-dependent kinase 7 (Homo sapiens, UniProt P50613); test: Inhibition of human CDK7; summary of the method: as §1
[9] = biological target: RAC-beta serine/threonine-protein kinase (Homo sapiens, UniProt P31751); test: Inhibition of human PKBbeta; summary of the method: as §1
Aurora kinase A = Aurora kinase A (Homo sapiens, UniProt O14965); test: Inhibition of human Aurora-A; summary of the method: as §1
MDA-MB-231 [10] = test: Induction of apoptosis in human MDA-MB-231 cells assessed as viable cells at 0.3 uM after 48 hrs by annexin V-FITC/propidium iodide staining-based flow cytometric analysis (reference value: 94.4%); assay type: functional; settings: MDA-MB-231, 48 h, read-out: Activity
[11] = biological target: Proto-oncogene tyrosine-protein kinase Src (Homo sapiens, UniProt P12931)
MDA-MB-231 [12] = test: Cell cycle arrest in human MDA-MB-231 cells assessed as accumulation at G0/G1 phase at 0.1 to 0.3 uM after 24 to 48 hrs by flow cytometric analysis; assay type: functional, cell-based
[13] = biological target: Protein kinase C alpha type (Homo sapiens, UniProt P17252); test: Inhibition of human PKCalpha; summary of the method: as §1
[14] = biological target: RAC-alpha serine/threonine-protein kinase (Homo sapiens, UniProt P31749); test: Inhibition of human PKBalpha; summary of the method: as §1
MDA-MB-231 [15] = test: Inhibition of MEK phosphorylation in human MDA-MB-231 cells at 0.001 to 1 uM after 20 hrs by Western blot analysis; assay type: cell-based
Summary of the method: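 MDA-MB-231 cells exposed to a concentration series for 20 h at 37 °C, then washed in ice-cold saline and lysed in RIPA buffer with protease cocktail. Lysates were cleared at 12 000 rpm for 10 min at 4 °C and protein measured by Bradford. Equal protein was run on SDS-PAGE, transferred to PVDF and immunoblotted for phospho-proteins.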

MDA-MB-231 [16] = test: Antimigratory activity against human MDA-MB-231 cells at >0.03 uM after 20 hrs by wound healing assay; assay type: functional, cell-based
Summary of the method: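 MDA-MB-231 monolayers grown to confluence, scratched with a sterile pipet tip, rinsed with saline, then kept in DMEM containing vehicle or compound; wound images taken after 20 h and analysed.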

MDA-MB-231 [17] = test: Induction of apoptosis in human MDA-MB-231 cells assessed as viable cells at 0.1 uM after 24 hrs by annexin V-FITC/propidium iodide staining-based flow cytometric analysis (reference value: 95.5%); assay type: functional; settings: MDA-MB-231, 24 h, read-out: Activity
Mus musculus [18] = test: In vivo inhibition of MEK phosphorylation in tumor of SCID mouse xenografted with human MDA-MB-231 cells at 30 mg/kg/day, po administered for 18 days measured post last dose by immunohistochemical analysis relative to vehicle-treated control; assay type: functional, organism-based; summary of the method: as §2
MDA-MB-231 [19] = test: Induction of apoptosis in human MDA-MB-231 cells assessed as viable cells at 0.03 uM after 24 hrs by annexin V-FITC/propidium iodide staining-based flow cytometric analysis (reference value: 95.5%); assay type: functional; settings: MDA-MB-231, 24 h, read-out: Activity
[20] = Cytotoxicity against human HBL1 cells assessed as cell viability after 72 hrs by MTT assay; assay type: functional, cell-based; settings: HBL1, 72 h
MDA-MB-231 [21] = test: Antiproliferative activity against human MDA-MB-231 cells assessed as inhibition of colony formation at >0.01 uM after 12 days by crystal violet staining-based assay; assay type: functional, cell-based
Summary of the method: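 MDA-MB-231 cells plated at 5000 per well and treated the next day with vehicle or compound, medium refreshed every 4 days; after 12 days, colonies fixed in methanol, crystal violet stained and photographed.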

[22] = biological target: Serine/threonine-protein kinase mTOR (Homo sapiens, UniProt P42345); test: Inhibition of human mTOR; summary of the method: as §1
[23] = biological target: Glycogen synthase kinase-3 beta (Homo sapiens, UniProt P49841); test: Inhibition of human GSK3beta; summary of the method: as §1
[24] = biological target: Serine/threonine-protein kinase Chk1 (Homo sapiens, UniProt O14757); test: Inhibition of human CHK1; summary of the method: as §1
[25] = biological target: Serine/threonine-protein kinase TBK1 (Homo sapiens, UniProt Q9UHD2); test: Inhibition of human TBK1; summary of the method: as §1
MCF7 = test: Cytotoxicity against human MCF7 cells assessed as cell viability after 72 hrs by MTT assay; assay type: functional, cell-based; settings: MCF7, 72 h

Chain of Serine/threonine-protein kinase Chk1 (O14757 whole entry): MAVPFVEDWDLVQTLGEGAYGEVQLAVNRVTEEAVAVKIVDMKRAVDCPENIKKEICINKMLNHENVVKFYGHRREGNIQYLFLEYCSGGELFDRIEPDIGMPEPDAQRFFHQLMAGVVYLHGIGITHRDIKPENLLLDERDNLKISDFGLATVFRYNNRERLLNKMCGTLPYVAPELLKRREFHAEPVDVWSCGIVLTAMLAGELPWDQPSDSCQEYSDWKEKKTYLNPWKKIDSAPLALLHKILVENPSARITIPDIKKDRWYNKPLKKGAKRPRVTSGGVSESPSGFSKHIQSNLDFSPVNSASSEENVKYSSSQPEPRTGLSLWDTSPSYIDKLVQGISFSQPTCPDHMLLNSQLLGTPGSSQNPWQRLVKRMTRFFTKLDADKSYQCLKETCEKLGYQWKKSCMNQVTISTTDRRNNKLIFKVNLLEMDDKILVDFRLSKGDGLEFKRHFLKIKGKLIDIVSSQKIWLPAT
Chain of Proto-oncogene tyrosine-protein kinase Src (P12931 2-536 limits assumed): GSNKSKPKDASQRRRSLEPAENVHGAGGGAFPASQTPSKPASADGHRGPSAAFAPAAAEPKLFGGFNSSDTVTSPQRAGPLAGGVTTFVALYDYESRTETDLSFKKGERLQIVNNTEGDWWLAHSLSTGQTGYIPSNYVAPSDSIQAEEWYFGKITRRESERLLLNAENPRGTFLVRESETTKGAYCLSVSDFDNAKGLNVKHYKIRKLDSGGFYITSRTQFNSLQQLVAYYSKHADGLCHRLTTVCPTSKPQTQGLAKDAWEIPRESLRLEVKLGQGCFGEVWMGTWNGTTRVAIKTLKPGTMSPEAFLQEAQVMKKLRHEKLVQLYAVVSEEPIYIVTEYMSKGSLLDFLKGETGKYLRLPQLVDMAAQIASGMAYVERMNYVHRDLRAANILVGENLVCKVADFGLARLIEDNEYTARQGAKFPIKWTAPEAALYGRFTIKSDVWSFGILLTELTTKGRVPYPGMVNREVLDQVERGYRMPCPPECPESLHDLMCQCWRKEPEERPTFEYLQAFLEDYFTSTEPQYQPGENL
Chain of Glycogen synthase kinase-3 beta (P49841 whole entry): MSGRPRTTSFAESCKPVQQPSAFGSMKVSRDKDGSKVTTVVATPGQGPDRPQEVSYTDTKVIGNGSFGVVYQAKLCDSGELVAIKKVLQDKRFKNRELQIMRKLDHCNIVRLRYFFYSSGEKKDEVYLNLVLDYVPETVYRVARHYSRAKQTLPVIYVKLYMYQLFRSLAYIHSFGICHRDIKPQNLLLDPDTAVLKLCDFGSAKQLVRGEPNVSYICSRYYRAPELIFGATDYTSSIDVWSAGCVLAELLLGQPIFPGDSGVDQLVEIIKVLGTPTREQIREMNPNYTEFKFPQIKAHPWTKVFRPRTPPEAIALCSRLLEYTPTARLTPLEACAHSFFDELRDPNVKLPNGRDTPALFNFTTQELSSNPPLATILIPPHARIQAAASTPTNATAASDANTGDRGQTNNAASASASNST
Chain of Serine/threonine-protein kinase TBK1 (Q9UHD2 whole entry): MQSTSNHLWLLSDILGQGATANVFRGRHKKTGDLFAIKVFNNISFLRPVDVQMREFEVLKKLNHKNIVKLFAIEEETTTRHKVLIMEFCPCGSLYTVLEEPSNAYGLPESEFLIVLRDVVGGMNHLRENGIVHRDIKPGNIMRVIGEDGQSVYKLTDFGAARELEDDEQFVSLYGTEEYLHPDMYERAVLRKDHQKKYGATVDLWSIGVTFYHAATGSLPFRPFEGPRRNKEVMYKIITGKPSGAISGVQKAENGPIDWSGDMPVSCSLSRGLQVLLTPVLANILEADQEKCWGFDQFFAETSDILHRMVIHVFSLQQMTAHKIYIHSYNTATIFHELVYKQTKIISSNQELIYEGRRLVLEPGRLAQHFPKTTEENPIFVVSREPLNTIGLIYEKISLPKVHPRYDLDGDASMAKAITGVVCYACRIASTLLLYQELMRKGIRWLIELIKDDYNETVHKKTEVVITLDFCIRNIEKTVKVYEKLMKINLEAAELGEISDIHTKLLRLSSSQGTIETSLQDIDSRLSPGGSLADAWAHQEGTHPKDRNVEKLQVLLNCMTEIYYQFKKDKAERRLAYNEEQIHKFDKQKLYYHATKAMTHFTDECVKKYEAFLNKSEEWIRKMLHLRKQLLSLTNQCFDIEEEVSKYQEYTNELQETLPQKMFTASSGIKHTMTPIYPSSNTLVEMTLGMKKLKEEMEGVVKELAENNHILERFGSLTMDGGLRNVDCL
Chain of RAC-beta serine/threonine-protein kinase (P31751 whole entry): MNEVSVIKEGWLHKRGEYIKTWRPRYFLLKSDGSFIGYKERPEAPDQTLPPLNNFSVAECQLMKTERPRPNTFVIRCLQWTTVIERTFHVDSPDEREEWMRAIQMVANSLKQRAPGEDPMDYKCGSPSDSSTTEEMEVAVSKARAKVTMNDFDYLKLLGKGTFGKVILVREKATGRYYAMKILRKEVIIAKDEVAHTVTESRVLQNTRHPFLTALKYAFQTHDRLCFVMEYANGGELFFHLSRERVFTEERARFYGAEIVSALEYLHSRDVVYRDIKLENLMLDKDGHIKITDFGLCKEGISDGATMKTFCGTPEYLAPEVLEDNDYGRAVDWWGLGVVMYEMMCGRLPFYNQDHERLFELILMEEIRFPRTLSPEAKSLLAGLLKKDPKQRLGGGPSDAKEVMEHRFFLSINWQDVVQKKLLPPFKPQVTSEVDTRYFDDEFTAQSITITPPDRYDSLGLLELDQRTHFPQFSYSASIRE
Chain of Focal adhesion kinase 1 (Q05397 whole entry): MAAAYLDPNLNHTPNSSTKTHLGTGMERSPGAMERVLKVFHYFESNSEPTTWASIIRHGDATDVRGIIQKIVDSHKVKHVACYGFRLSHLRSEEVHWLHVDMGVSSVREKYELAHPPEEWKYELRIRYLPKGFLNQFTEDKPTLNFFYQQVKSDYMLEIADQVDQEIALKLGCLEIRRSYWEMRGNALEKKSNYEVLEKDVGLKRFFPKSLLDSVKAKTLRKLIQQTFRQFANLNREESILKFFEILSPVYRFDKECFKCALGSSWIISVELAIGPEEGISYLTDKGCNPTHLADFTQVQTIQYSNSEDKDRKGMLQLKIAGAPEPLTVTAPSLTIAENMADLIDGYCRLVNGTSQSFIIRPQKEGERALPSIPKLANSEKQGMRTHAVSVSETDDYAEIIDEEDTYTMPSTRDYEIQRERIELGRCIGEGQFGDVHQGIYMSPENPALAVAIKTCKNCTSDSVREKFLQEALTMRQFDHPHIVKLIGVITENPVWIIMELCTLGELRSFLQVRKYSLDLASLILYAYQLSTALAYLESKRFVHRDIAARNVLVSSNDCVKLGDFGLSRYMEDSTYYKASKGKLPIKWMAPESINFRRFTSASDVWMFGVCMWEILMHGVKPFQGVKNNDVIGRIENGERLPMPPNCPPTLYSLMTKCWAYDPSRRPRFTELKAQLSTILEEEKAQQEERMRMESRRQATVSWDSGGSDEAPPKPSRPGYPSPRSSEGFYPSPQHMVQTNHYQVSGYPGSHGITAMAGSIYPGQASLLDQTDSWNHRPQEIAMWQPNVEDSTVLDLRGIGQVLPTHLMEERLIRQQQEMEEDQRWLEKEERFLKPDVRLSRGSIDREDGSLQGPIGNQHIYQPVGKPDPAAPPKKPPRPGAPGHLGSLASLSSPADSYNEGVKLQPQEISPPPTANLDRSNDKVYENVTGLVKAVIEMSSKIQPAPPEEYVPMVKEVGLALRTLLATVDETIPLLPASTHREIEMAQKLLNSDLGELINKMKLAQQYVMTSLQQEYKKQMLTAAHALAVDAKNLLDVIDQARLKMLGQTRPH
Chain of Cyclin-dependent kinase 7 (P50613 whole entry): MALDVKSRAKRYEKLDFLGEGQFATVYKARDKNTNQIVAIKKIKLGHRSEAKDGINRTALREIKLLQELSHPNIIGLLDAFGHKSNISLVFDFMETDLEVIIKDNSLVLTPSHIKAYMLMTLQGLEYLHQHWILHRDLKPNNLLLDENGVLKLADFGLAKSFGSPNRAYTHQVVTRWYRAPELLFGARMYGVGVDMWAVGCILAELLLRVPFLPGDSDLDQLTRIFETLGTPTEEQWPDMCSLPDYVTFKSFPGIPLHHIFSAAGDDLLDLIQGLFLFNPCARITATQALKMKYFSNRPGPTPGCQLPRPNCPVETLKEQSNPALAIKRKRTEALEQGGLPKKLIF

`CCn1nc(C#Cc2cc(C(=O)Nc3ccc(CN4CCN(C)CC4)c(C(F)(F)F)c3)ccc2C)c2c(N)ncnc21` gave an Activity (MDA-MB-231 [1]) of 10.4%, an IC50 (Focal adhesion kinase 1) greater than 10 µM and an Activity (MDA-MB-231 [2]) of 3.92%. The Activity (MDA-MB-231 [3]) was “Dose-dependent effect”, the inhibition (Mus musculus [4]) was “Active” and the IC50 (Bcr/Abl fusion protein) was 0.001 µM. For the same molecule, the Activity (Mus musculus [5]) was “Non-toxic”, the Activity (MDA-MB-231 [6]) was “inactive” and the viability at 0.3 µM (MDA-MB-231 [7]) was 76.7%. For the same molecule, the IC50 [8] was greater than 10 µM, the IC50 [9] was greater than 10 µM and the IC50 (Aurora kinase A) was greater than 10 µM. For the same molecule, the viability at 0.3 µM (MDA-MB-231 [10]) was 63.2%, the IC50 [11] was 0.03 µM and the Activity (MDA-MB-231 [12]) was “Active”. For the same molecule, the IC50 [13] was greater than 10 µM, the IC50 [14] was greater than 10 µM and the inhibition (MDA-MB-231 [15]) was “Active”. For the same molecule, the Activity (MDA-MB-231 [16]) was “Active”, the viability at 0.1 µM (MDA-MB-231 [17]) was 79.1% and the inhibition (Mus musculus [18]) was “Active”. For the same molecule, the viability at 0.03 µM (MDA-MB-231 [19]) was 92.9%, the IC50 [20] was 10 µM and the inhibition (MDA-MB-231 [21]) was “Active”. The IC50 [22] was greater than 10 µM, the IC50 [23] was greater than 10 µM and the IC50 [24] was greater than 10 µM. It also gave an IC50 [25] greater than 10 µM and an IC50 (MCF7) of 7.25 µM.

Reference: ChEMBL document CHEMBL3425429
